What was measured:
Mus musculus [1] = test: Toxicity in collagen-induced B10.RIII mouse arthritis model assessed as change in femur cortical thickness at 30 mg/kg, po qd for 35 days relative to 30% cremophor-treated control; type: organism-based; set-up: dose 30 mg/kg, route oral; conditions: in vivo, 840 h
In short: (§1)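 Female B10.RIII mice were immunized with porcine type II collagen in complete Freund's adjuvant, enrolled at arthritis onset (10/group), and dosed orally once daily for five weeks in 30% cremophor vehicle. Four paws were scored 1–4 (max 16), as AUC. Serum biomarkers were taken at day 35. Femur cortical thickness was measured by microCT in non-immunized, age-matched mice dosed identically.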

Mus musculus [2] = test: Toxicity in collagen-induced B10.RIII mouse arthritis model assessed as change in femur cortical thickness at 3 mg/kg, po qd for 35 days relative to 30% cremophor-treated control; type: organism-based; set-up: dose 3 mg/kg, route oral; conditions: in vivo, 840 h; in short: as §1
Mus musculus [3] = test: Toxicity in collagen-induced B10.RIII mouse arthritis model assessed as change in femur cortical thickness at 30 mg/kg, po qd for 35 days relative to 1% methylcellulose-treated control; type: organism-based; set-up: dose 30 mg/kg, route oral; conditions: in vivo, 840 h
In short: (§2)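 Female B10.RIII mice were immunized at 12–15 weeks with porcine type II collagen emulsified in complete Freund's adjuvant (100 μg intradermal, tail base). Animals were enrolled at first arthritis signs, 10 per group, and dosed orally once daily for five weeks in 1% methylcellulose. Paws were scored 1–4 each (max 16), with AUC taken. Serum was collected at day 35. Femur cortical thickness was measured by microCT in non-immunized, age-matched mice given the same dosing.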

Mus musculus [4] = test: Toxicity in collagen-induced B10.RIII mouse arthritis model assessed as change in femur cortical thickness at 3 mg/kg, po qd for 35 days relative to 1% methylcellulose-treated control; type: organism-based; set-up: dose 3 mg/kg, route oral; conditions: in vivo, 840 h; in short: as §2
Mus musculus [5] = test: Toxicity in collagen-induced B10.RIII mouse arthritis model assessed as change in insulin level at 30 mg/kg, po qd for 35 days relative to 30% cremophor-treated control; type: organism-based; set-up: dose 30 mg/kg, route oral; conditions: in vivo, 840 h; in short: as §1
Mus musculus [6] = test: Toxicity in collagen-induced B10.RIII mouse arthritis model assessed as change in insulin level at 3 mg/kg, po qd for 35 days relative to 30% cremophor-treated control; type: organism-based; set-up: dose 3 mg/kg, route oral; conditions: in vivo, 840 h; in short: as §1
Mus musculus [7] = test: Toxicity in collagen-induced B10.RIII mouse arthritis model assessed as change in insulin level at 30 mg/kg, po qd for 35 days relative to 1% methylcellulose-treated control; type: organism-based; set-up: dose 30 mg/kg, route oral; conditions: in vivo, 840 h; in short: as §2
Mus musculus [8] = test: Toxicity in collagen-induced B10.RIII mouse arthritis model assessed as change in insulin level at 3 mg/kg, po qd for 35 days relative to 1% methylcellulose-treated control; type: organism-based; set-up: dose 3 mg/kg, route oral; conditions: in vivo, 840 h; in short: as §2
Mus musculus [9] = test: Toxicity in collagen-induced B10.RIII mouse arthritis model assessed as change in free fatty acid level at 30 mg/kg, po qd for 35 days relative to 30% cremophor-treated control; type: organism-based; set-up: dose 30 mg/kg, route oral; conditions: in vivo, 840 h; in short: as §1
Mus musculus [10] = test: Toxicity in collagen-induced B10.RIII mouse arthritis model assessed as change in free fatty acid level at 3 mg/kg, po qd for 35 days relative to 30% cremophor-treated control; type: organism-based; set-up: dose 3 mg/kg, route oral; conditions: in vivo, 840 h; in short: as §1
Mus musculus [11] = test: Toxicity in collagen-induced B10.RIII mouse arthritis model assessed as change in free fatty acid level at 30 mg/kg, po qd for 35 days relative to 1% methylcellulose-treated control; type: organism-based; set-up: dose 30 mg/kg, route oral; conditions: in vivo, 840 h; in short: as §2
Mus musculus [12] = test: Toxicity in collagen-induced B10.RIII mouse arthritis model assessed as change in free fatty acid level at 3 mg/kg, po qd for 35 days relative to 1% methylcellulose-treated control; type: organism-based; set-up: dose 3 mg/kg, route oral; conditions: in vivo, 840 h; in short: as §2
Mus musculus [13] = test: Toxicity in collagen-induced B10.RIII mouse arthritis model assessed as change in triglyceride level at 30 mg/kg, po qd for 35 days relative to 1% methylcellulose-treated control; type: organism-based; set-up: dose 30 mg/kg, route oral; conditions: in vivo, 840 h; in short: as §2
Mus musculus [14] = test: Toxicity in collagen-induced B10.RIII mouse arthritis model assessed as change in triglyceride level at 3 mg/kg, po qd for 35 days relative to 1% methylcellulose-treated control; type: organism-based; set-up: dose 3 mg/kg, route oral; conditions: in vivo, 840 h; in short: as §2
Mus musculus [15] = test: Toxicity in collagen-induced B10.RIII mouse arthritis model assessed as change in body fat at 30 mg/kg, po qd for 35 days relative to 30% cremophor-treated control; type: organism-based; set-up: dose 30 mg/kg, route oral; conditions: in vivo, 840 h; in short: as §1
Mus musculus [16] = test: Toxicity in collagen-induced B10.RIII mouse arthritis model assessed as change in body fat at 3 mg/kg, po qd for 35 days relative to 30% cremophor-treated control; type: organism-based; set-up: dose 3 mg/kg, route oral; conditions: in vivo, 840 h; in short: as §1
Mus musculus [17] = test: Toxicity in collagen-induced B10.RIII mouse arthritis model assessed as change in body fat at 30 mg/kg, po qd for 35 days relative to 1% methylcellulose-treated control; type: organism-based; set-up: dose 30 mg/kg, route oral; conditions: in vivo, 840 h; in short: as §2
Mus musculus [18] = test: Toxicity in collagen-induced B10.RIII mouse arthritis model assessed as change in body fat at 3 mg/kg, po qd for 35 days relative to 1% methylcellulose-treated control; type: organism-based; set-up: dose 3 mg/kg, route oral; conditions: in vivo, 840 h; in short: as §2
Mus musculus [19] = test: Toxicity in collagen-induced B10.RIII mouse arthritis model assessed as change in AUC at 30 mg/kg, po qd for 35 days relative to 30% cremophor-treated control; type: organism-based; set-up: dose 30 mg/kg, route oral; conditions: in vivo, 840 h; in short: as §1
Mus musculus [20] = test: Toxicity in collagen-induced B10.RIII mouse arthritis model assessed as change in AUC at 3 mg/kg, po qd for 35 days relative to 30% cremophor-treated control; type: organism-based; set-up: dose 3 mg/kg, route oral; conditions: in vivo, 840 h; in short: as §1
Mus musculus [21] = test: Toxicity in collagen-induced B10.RIII mouse arthritis model assessed as change in AUC at 30 mg/kg, po qd for 35 days relative to 1% methylcellulose-treated control; type: organism-based; set-up: dose 30 mg/kg, route oral; conditions: in vivo, 840 h; in short: as §2
Mus musculus [22] = test: Toxicity in collagen-induced B10.RIII mouse arthritis model assessed as change in AUC at 3 mg/kg, po qd for 35 days relative to 1% methylcellulose-treated control; type: organism-based; set-up: dose 3 mg/kg, route oral; conditions: in vivo, 840 h; in short: as §2
[23] = target: T1, Glucocorticoid receptor (Homo sapiens) (UniProt P04150); test: Agonist activity at glucocorticoid receptor in human […] cells assessed as suppression of vitamin D-induced osteocalcin production at 2 uM after 48 hrs by Gla-type osteocalcin ELISA relative to dexomethasone; type: cell-based
T1 sequence (whole entry): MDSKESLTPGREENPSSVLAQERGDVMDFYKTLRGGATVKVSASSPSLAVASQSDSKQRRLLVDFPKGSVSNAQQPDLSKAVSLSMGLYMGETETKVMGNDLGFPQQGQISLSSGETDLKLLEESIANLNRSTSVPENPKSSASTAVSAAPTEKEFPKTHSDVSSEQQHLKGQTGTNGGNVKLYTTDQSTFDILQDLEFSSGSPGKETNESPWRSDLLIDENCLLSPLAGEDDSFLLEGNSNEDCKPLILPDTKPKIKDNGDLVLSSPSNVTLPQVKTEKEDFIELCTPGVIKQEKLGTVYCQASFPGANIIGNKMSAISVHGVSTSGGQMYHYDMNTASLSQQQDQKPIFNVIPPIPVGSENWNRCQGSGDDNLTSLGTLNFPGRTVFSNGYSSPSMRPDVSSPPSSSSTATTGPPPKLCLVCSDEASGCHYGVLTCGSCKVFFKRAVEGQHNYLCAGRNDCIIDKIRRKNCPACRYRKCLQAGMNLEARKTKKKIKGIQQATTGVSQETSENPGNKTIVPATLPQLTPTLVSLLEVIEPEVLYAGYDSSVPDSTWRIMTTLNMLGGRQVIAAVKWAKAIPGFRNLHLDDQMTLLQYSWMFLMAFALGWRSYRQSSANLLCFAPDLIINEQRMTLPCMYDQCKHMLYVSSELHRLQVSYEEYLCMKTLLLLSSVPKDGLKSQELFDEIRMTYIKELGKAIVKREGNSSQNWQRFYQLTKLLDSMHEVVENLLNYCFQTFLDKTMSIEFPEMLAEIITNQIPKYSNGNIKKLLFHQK
In short: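 MG-63 human osteosarcoma cells plated at 20000/well in DMEM/F-12 with 1% charcoal-filtered FBS and 10 μg/mL vitamin C. Medium refreshed next day, then vitamin D (10 nM final) added with compound (2 × 10−6 to 10−10 M), duplicates. Incubated 48 h at 37 °C; supernatant osteocalcin measured by Gla-type ELISA. Vitamin D-only wells = 100%. Max efficacy at 2 μM is relative to dexamethasone (100%).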

Question: What does the source list for C[C@]12C=CC(=O)C=C1CC[C@@H]1[C@@H]2[C@@H](O)C[C@@]2(C)[C@H]1CC[C@]2(O)C(=O)CO [PREDNISOLONE]?
Answer: Activity (Mus musculus [1]): -22%; Activity (Mus musculus [2]): -13%; Activity (Mus musculus [3]): -18%; Activity (Mus musculus [4]): -9%; Activity (Mus musculus [5]): 703%; Activity (Mus musculus [6]): 36%; Activity (Mus musculus [7]): 103%; Activity (Mus musculus [8]): 62%; Activity (Mus musculus [9]): 54%; Activity (Mus musculus [10]): 30%; Activity (Mus musculus [11]): 44%; Activity (Mus musculus [12]): 39%; Activity (Mus musculus [13]): 226%; Activity (Mus musculus [14]): 21%; Activity (Mus musculus [15]): 71%; Activity (Mus musculus [16]): 30%; Activity (Mus musculus [17]): 68%; Activity (Mus musculus [18]): 48%; Activity (Mus musculus [19]): -90%; Activity (Mus musculus [20]): -55%; Activity (Mus musculus [21]): -78%; Activity (Mus musculus [22]): -43%; Emax [23]: 78%
